Measurements of several laboratories.
Compare with care: the assays were run in different laboratories.
ADRA2A: Alpha-2A adrenergic receptor (ADRA2A, Homo sapiens, UniProt P08913)
gag-pol reverse transcriptase: Gag-Pol polyprotein, reverse transcriptase (gag-pol, Human immunodeficiency virus 1, UniProt P03366)
OGT: UDP-N-acetylglucosamine--peptide N-acetylglucosaminyltransferase 110 kDa subunit (OGT, Homo sapiens, UniProt O15294)
OPRD1: Delta-type opioid receptor (OPRD1, Homo sapiens, UniProt P41143)
HTR3A: 5-hydroxytryptamine receptor 3A (HTR3A, Homo sapiens, UniProt P46098)

CC(CCc1ccccc1)NC(C)C(O)c1ccc(O)cc1 (centres unmarked) — IC50 (ADRA2A; calcium signal; antagonist): 18.6 µM
COc1ncccc1-c1cnn2ccc(N3CCN(C(=O)OC(C)C)CC3)nc12 — IC50 (ADRA2A; cell-free assay): > 30 µM
Cc1cn([C@@H]2CC[C@H](OC(C(=O)O)C(=O)O)C2)c(=O)[nH]c1=O (relative stereo) — IC50 (gag-pol reverse transcriptase; enzyme activity; inhibitor; radiometric): 42 µM
CC[C@H](C)[C@H](NC(=O)[C@H](CO)NC(=O)[C@H](Cc1ccc(O)cc1)NC(=O)[C@H](CCCCN)NC(=O)[C@@H]1CCCN1C(=O)[C@H](CCSC)NC(=O)[C@@H](N)Cc1ccccc1)C(=O)N[C@H](C(=O)N[C@@H](Cc1ccccc1)C(=O)O)[C@@H](C)CC — IC50 (OGT; enzyme activity; inhibitor; fluorescence): 120 µM
CC(C)[C@H](CNCc1ccccc1)N1CCN(CCC2CC3CCC2C3)[C@@H](Cc2ccccc2)C1 (some centres unmarked) — IC50 (OPRD1; cell-free assay): > 10 µM
C[C@@H](NC(=O)[C@@H](N)Cc1ccc(O)cc1)C(=O)NCC(=O)N[C@H](CC(=O)NNC(=O)C[C@H](Cc1ccccc1)NC(=O)CNC(=O)[C@@H](C)NC(=O)[C@@H](N)Cc1ccc(O)cc1)Cc1ccccc1 — IC50 (OPRD1; ligand displacement; radioligand): 0.00145 µM
CC[C@H](C)[C@H](NC(=O)[C@H](CO)NC(=O)[C@H](Cc1ccc(O)cc1)NC(=O)[C@H](CCCCN)NC(=O)[C@@H]1CCCN1C(=O)[C@H](CCSC)NC(=O)[C@H](Cc1ccccc1)NC(=O)[C@H](CCSC)NC(=O)[C@@H](NC(=O)[C@@H]1CCCN1C(=O)[C@H](Cc1ccccc1)NC(=O)[C@H](CC(=O)O)NC(=O)CN)C(C)C)C(=O)N[C@H](C(=O)N[C@@H](Cc1ccccc1)C(=O)N[C@@H](CCCCN)C(=O)N[C@@H](CCCCN)C(=O)O)[C@@H](C)CC — IC50 (OGT; enzyme activity; inhibitor; fluorescence): 16 µM
CCC[C@H](CNC)NC[C@@H](CCC)NCC1CCC(C)CC1 (some centres unmarked) — IC50 (OPRD1; cell-free assay): > 10 µM
C[C@H](N)Cn1ncc2ccc3c(c21)CCCO3 — IC50 (HTR3A; ligand displacement; radioligand): 31.7 µM
CCN(CC)C(=O)C1CN2CCc3cc(OC)c(OC)cc3C2CC1OC(C)=O (centres unmarked) — IC50 (ADRA2A; ligand displacement; radioligand): 0.825 µM
CC(C)Cc1ccc([C@@H](C)C(=O)O)cc1 — IC50 (Histone acetyltransferase p300 (EP300, Homo sapiens, UniProt Q09472); enzyme activity; inhibitor; mobility shift): ~6000 µM
CN1CCC(=C2c3ccccc3CCc3sccc32)CC1 — IC50 (ADRA2A; calcium signal; antagonist): 7.25 µM
CNC[C@H](Cc1ccc(O)cc1)NC[C@H](Cc1ccc(O)cc1)NCC1CCCCCC1 — IC50 (OPRD1; cell-free assay): > 10 µM
CCOC(=O)c1cncn1[C@H](C)c1ccc(C2(C(F)(F)F)N=N2)cc1 — IC50 (HTR3A; ion current; two-electrode voltage clamp; oocytes): 9 µM
CNC[C@@H](Cc1ccc(O)cc1)N1CCN(CCc2cccc(C)c2)[C@@H](C(C)C)C1 — IC50 (OPRD1; cell-free assay): > 10 µM
O=c1c(O)c(-c2ccc(O[C@@H]3O[C@H](CO)[C@@H](O)[C@H](O)[C@H]3O)c(O)c2)oc2cc(O)cc(O)c12 — IC50 (Carbonic anhydrase 2 (CA2, Homo sapiens, UniProt P00918); enzyme activity; inhibitor; absorbance): 0.0194 µM
CC(C)CCN1CCN([C@@H](CNCc2ccccc2)C(C)C)C[C@H]1C(C)C — IC50 (OPRD1; cell-free assay): > 10 µM
Cc1cn([C@@H]2C=C[C@H](OC(P(=O)(O)O)P(=O)(O)O)C2)c(=O)[nH]c1=O (relative stereo) — IC50 (gag-pol reverse transcriptase; enzyme activity; inhibitor; radiometric): 204 µM
CN1CCN(C2=Nc3ccccc3Oc3ccc(Cl)cc32)CC1 — IC50 (HTR3A; ligand displacement; radioligand): 0.377 µM
CCCC[C@H](CNCc1ccccc1)N1CCN(CC(C)C)[C@H](Cc2ccc(O)cc2)C1 — IC50 (OPRD1; cell-free assay): > 10 µM
